Source: PubChem BioAssay AID2373 (NMMLSC, 2010)

Biological target: Cell division control protein 42 homolog (Homo sapiens) (UniProt P60953)
Experiment: Cdc42 GTP Bmax and Kd shifts – biochemical, Mg buffer, varying GTP, mechanism study for Ras-family GTPase inhibitor project, late-stage follow-up (AID 2373)
Details: GST-Cdc42 beads, BODIPY-GTP binding, flow cytometry
Procedure, shortened: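 Assay system: GST-tagged human Cdc42 bound to glutathione beads. Times: 2 min compound preincubation, overnight 4 °C bead loading. Signal: flow cytometry, median bead fluorescence at 530 nm. Read-out basis: fitted GTP Bmax and Kd. Control set: DMSO vehicle.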

Chain of Cell division control protein 42 homolog (Homo sapiens) (P60953 whole entry, looked up): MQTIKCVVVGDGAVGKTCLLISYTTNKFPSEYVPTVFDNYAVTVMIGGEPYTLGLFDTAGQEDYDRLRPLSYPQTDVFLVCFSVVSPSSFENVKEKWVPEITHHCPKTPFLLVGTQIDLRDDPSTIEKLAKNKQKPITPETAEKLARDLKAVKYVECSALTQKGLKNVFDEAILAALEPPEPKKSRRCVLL

**Q.** What does the source list for COc1ccc(C2CC(c3ccccc3)=NN2c2ccc(S(N)(=O)=O)cc2)cc1 (configuration not stated)?
**A.** GTP Bmax with compound (at 10 µM, stronger effect = lower value): 2320; Kd (measured here: GTP affinity with compound): 16.7 nM
